{"source": "ChEMBL document CHEMBL1914438", "about": "“Synthesis and biological activity of novel N-cycloalkyl-(cycloalkylaryl)-2-[(3-R-2-oxo-2H-[1,2,4]triazino[2,3-c]quinazoline-6-yl)thio]acetamides” (2011)", "type_in_all_cases": "functional", "key": {"[1]": {"test_system": "SNB-75", "experiment": "Growth inhibition of human SNB75 cells after 48 hrs by SRB assay", "conditions": "SNB-75, 48 h", "summary_of_the_method": "(§1)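 NCI 60-cell-line human tumor panel. Cells were inoculated and preincubated for 24–48 h, then exposed continuously to compound for 48 h. Primary screen used a single 10^-5 M concentration. Growth was measured by sulforhodamine B protein staining, read spectrophotometrically, and reported as percent growth versus untreated controls. Selected compounds were also run at five 10-fold dilutions (10^-4 to 10^-8 M) to derive GI50 from time-zero-corrected absorbances.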"}, "[2]": {"test_system": "LOX IMVI", "experiment": "Growth inhibition of human LOXIMVI cells after 48 hrs by SRB assay", "summary_of_the_method": "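NCI panel of about 60 human tumor lines, 48 h continuous exposure at five 10-fold dilutions from 10^-4 to 10^-8 M. SRB protein staining was read as absorbance at time zero, in untreated controls and at each concentration. GI50 is the concentration giving 50% lower net protein increase than controls. TGI is where Ti = Tz, and LC50 is 50% protein loss versus start.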"}, "[3]": {"test_system": "RXF 393", "experiment": "Growth inhibition of human RXF393 cells after 48 hrs by SRB assay", "conditions": "RXF 393, 48 h", "summary_of_the_method": "as §1"}, "[4]": {"test_system": "Photobacterium leiognathi", "experiment": "Antibacterial activity against Photobacterium leiognathi Sh1 assessed as inhibition of bacterial luminescence at 0.25 mg/mL after 10 mins by bioluminometry-based chronic action test", "set-up": "scale not given: the % may be the effect or the level left", "conditions": "in the assay text read “after 16 to 18 hrs” for “after 10 mins”", "summary_of_the_method": "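Chronic (growth plus luminescence) test with P. leiognathi Sh1 at 10^5 cells/mL in chloride solution, compounds added in DMSO. After 10 min at 25 °C, growth medium added at 1:50 and the mix incubated 16–18 h at 30 °C. Luminescence then measured by bioluminometer as % of untreated control. Tetracycline reference.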"}, "[5]": {"test_system": "K562", "experiment": "Cytotoxicity against human K562 cells assessed as cell growth at 10^-5 M after 48 hrs by SRB assay", "conditions": "K562, 48 h, read-out: Activity", "summary_of_the_method": "(§2)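 NCI 60-cell-line one-dose primary screen: cells inoculated and preincubated 24–48 h, then test agent added at a single 10^-5 M concentration for a further 48 h. Endpoint is sulforhodamine B protein staining read spectrophotometrically. Reported as percent growth relative to untreated control cells.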"}, "[6]": {"test_system": "SK-MEL-5", "experiment": "Cytotoxicity against human SK-MEL-5 cells assessed as cell growth at 10^-5 M after 48 hrs by SRB assay", "conditions": "SK-MEL-5, 48 h, read-out: Activity", "summary_of_the_method": "(§3)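 NCI human tumor cell line panel from nine cancer types. Each line was inoculated and preincubated 24–48 h, then exposed to a single concentration (10^-5 M) for 48 h. Growth was read by sulforhodamine B protein staining, measured spectrophotometrically. Value reported as percent growth of treated cells relative to untreated controls.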"}, "[7]": {"test_system": "BT-549", "experiment": "Cytotoxicity against human BT549 cells assessed as cell growth at 10^-5 M after 48 hrs by SRB assay", "conditions": "BT-549, 48 h, read-out: Activity", "summary_of_the_method": "as §2"}, "[8]": {"test_system": "HT-29", "experiment": "Cytotoxicity against human HT-29 cells assessed as cell growth at 10^-5 M after 48 hrs by SRB assay", "conditions": "HT-29, 48 h, read-out: Activity", "summary_of_the_method": "as §2"}, "[9]": {"test_system": "SW-620", "experiment": "Cytotoxicity against human SW620 cells assessed as cell growth at 10^-5 M after 48 hrs by SRB assay", "conditions": "SW-620, 48 h, read-out: Activity", "summary_of_the_method": "as §3"}, "[10]": {"test_system": "Malme-3M", "experiment": "Cytotoxicity against human MALME-3M cells assessed as cell growth at 10^-5 M after 48 hrs by SRB assay", "conditions": "read-out: Activity", "summary_of_the_method": "as §2"}, "[11]": {"test_system": "IGROV-1", "experiment": "Cytotoxicity against human IGROV1 cells assessed as cell growth at 10^-5 M after 48 hrs by SRB assay", "conditions": "IGROV-1, 48 h, read-out: Activity", "summary_of_the_method": "as §2"}, "[12]": {"test_system": "OVCAR-8", "experiment": "Cytotoxicity against human OVCAR8 cells assessed as cell growth at 10^-5 M after 48 hrs by SRB assay", "conditions": "OVCAR-8, 48 h, read-out: Activity", "summary_of_the_method": "as §3"}, "[13]": {"test_system": "Photobacterium leiognathi", "experiment": "Antibacterial activity against Photobacterium leiognathi Sh1 assessed as inhibition of bacterial luminescence at 0.25 mg/mL after 10 mins by bioluminometry-based acute action test", "set-up": "scale not given: the % may be the effect or the level left", "summary_of_the_method": "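Marine P. leiognathi Sh1 (Azov Sea shrimp isolate) diluted in chloride solution to 10^5 cells/mL; compounds suspended in DMSO mixed with 1 mL bacterial suspension. Acute test: 10 min at 25 °C, then bioluminescence measured by bioluminometer as % of compound-free control. Tetracycline reference.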"}, "[14]": {"conditions": "read-out: pLC50 (the source's name) (converted)"}}}
{"smiles": "CCC1C2CCC(C2)C1NC(=O)CSc1nc2ccccc2c2nc(=O)c(-c3ccc(OC)cc3)nn12", "note": "(centres undefined)", "values": [{"measurement": "GI50", "setting": "[1]", "value": 3.09, "unit": "µM"}, {"measurement": "CC50", "setting": "[1]; [14]", "value": 30.9, "unit": "µM"}, {"measurement": "TGI", "setting": "[1]; read-out: pTGI (converted)", "value": 11.5, "unit": "µM"}, {"measurement": "GI50", "setting": "[2]", "value": 3.55, "unit": "µM"}, {"measurement": "CC50", "setting": "[2]; [14]", "value": "> 50.1", "unit": "µM"}, {"measurement": "TGI", "setting": "[2]; read-out: pTGI (converted)", "value": 18.2, "unit": "µM"}, {"measurement": "GI50", "setting": "[3]", "value": 1.48, "unit": "µM"}, {"measurement": "CC50", "setting": "[3]; [14]", "value": 17.4, "unit": "µM"}, {"measurement": "TGI", "setting": "[3]; read-out: pTGI (converted)", "value": 4.17, "unit": "µM"}, {"measurement": "Activity", "setting": "[4]", "value": 80, "unit": "%"}, {"measurement": "growth at 10 µM", "setting": "[5]", "value": 39.2, "unit": "%"}, {"measurement": "growth at 10 µM", "setting": "[6]", "value": 59.8, "unit": "%"}, {"measurement": "growth at 10 µM", "setting": "[7]", "value": 90.9, "unit": "%"}, {"measurement": "growth at 10 µM", "setting": "[8]", "value": 42.8, "unit": "%"}, {"measurement": "growth at 10 µM", "setting": "[9]", "value": 45.9, "unit": "%"}, {"measurement": "growth at 10 µM", "setting": "[10]", "value": -29.2, "unit": "%"}, {"measurement": "growth at 10 µM", "setting": "[11]", "value": 17, "unit": "%"}, {"measurement": "growth at 10 µM", "setting": "[12]", "value": 53.1, "unit": "%"}, {"measurement": "Activity", "setting": "[13]", "value": 90.9, "unit": "%"}]}
